Assay results taken from ChEMBL document CHEMBL3091295, “Inhibitors of tissue-nonspecific alkaline phosphatase: design, synthesis, kinetics, biomineralization and cellular tests” (Bioorg Med Chem, 2013).
≈ marks a conversion by molar mass, not a printed value. Calls of active or inactive are those of the source. The calls are words filed in the database; no cut-off is given here.

What was measured:
[1] = Solubility of the compound in water by UV spectrometric analysis; type: physicochemical
[2] = Inhibition of porcine kidney TNAP assessed as para nitrophenylphosphate conversion to p-nitrophenolate at pH 7.8 incubated for 10 mins prior to substrate addition measured after 5 seconds by spectrophotometric analysis; set-up: species or system Sus scrofa
Procedure, shortened: (§1)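 Enzyme (TNAP, PLAP or IAP; final 6.93–11.4 µg/ml) in buffer with inhibitor at 0–400 µM, added from 10 mM DMSO stock. Preincubated 10 min at 37 °C without substrate, then mixed with an equal volume of 0.1 mM pNPP in the same buffer and stirred 5 s. p-Nitrophenolate read at 400 nm (ε 18.5 cm⁻¹ mM⁻¹ at pH 10.4), final DMSO 4% v/v. Activity relative to the no-inhibitor control. pH 7.8 runs used 0.1 M Tris–HCl with 5 mM MgCl2 and 5 mM ZnCl2 at 37 °C.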

[3] = target: T1, Alkaline phosphatase, placental type (Homo sapiens, UniProt P05187); test: Inhibition of placental alkaline phosphatase (unknown origin) assessed as para nitrophenylphosphate conversion to p-nitrophenolate at pH 7.8 incubated for 10 mins prior to substrate addition measured after 5 seconds by spectrophotometric analysis; procedure, shortened: as §1
T1 sequence (P05187 whole entry): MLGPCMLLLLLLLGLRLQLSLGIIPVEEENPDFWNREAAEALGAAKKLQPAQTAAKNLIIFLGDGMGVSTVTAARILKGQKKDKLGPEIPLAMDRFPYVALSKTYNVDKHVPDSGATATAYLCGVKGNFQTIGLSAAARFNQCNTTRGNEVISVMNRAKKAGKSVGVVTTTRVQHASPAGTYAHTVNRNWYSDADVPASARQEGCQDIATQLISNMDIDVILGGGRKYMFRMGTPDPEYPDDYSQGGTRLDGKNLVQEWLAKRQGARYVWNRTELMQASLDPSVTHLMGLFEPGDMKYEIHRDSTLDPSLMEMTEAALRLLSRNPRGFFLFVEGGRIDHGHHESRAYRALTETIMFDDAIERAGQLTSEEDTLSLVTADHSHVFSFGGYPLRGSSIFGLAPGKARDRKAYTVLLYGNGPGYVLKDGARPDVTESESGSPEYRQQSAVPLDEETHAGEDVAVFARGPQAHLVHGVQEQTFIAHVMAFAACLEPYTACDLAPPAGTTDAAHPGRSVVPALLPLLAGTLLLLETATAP

[4] = target: T2, Intestinal-type alkaline phosphatase (Homo sapiens, UniProt P09923); test: Inhibition of intestinal alkaline phosphatase (unknown origin) assessed as para nitrophenylphosphate conversion to p-nitrophenolate at pH 10.4 incubated for 10 mins prior to substrate addition measured after 5 seconds by spectrophotometric analysis; procedure, shortened: as §1
T2 sequence (P09923 whole entry): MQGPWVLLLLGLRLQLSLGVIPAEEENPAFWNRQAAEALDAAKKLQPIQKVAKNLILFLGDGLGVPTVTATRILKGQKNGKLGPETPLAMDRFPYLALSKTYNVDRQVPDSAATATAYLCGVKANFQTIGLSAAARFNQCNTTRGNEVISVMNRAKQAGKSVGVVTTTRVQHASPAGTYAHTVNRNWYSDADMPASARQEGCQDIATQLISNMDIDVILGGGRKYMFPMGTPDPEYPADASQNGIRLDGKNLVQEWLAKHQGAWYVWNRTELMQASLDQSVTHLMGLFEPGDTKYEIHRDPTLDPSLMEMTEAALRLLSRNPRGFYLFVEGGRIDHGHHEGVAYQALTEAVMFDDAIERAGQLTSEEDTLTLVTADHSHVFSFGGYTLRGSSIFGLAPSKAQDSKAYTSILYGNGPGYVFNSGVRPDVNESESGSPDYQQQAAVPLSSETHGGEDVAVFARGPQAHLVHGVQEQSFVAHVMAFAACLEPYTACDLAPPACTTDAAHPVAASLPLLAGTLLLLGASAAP

[5] = Uncompetitive inhibition of porcine kidney TNAP assessed as para nitrophenylphosphate conversion to p-nitrophenolate at pH 7.8 by Michaelis-Menten plot analysis; set-up: species or system Sus scrofa
Procedure, shortened: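 Porcine kidney TNAP activity measured with pNPP at pH 7.8 in 0.1 M Tris–HCl containing 5 mM MgCl2 and 5 mM ZnCl2 at 37 °C. Inhibitor was preincubated with enzyme for 10 min before substrate, and p-nitrophenolate was read at 400 nm to derive Ki.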

[6] = Inhibition of porcine kidney TNAP assessed as para nitrophenylphosphate conversion to p-nitrophenolate at pH 10.4 incubated for 10 mins prior to substrate addition measured after 5 seconds by spectrophotometric analysis; set-up: species or system Sus scrofa; procedure, shortened: as §1
[7] = target: T1, Alkaline phosphatase, placental type; test: Inhibition of placental alkaline phosphatase (unknown origin) assessed as para nitrophenylphosphate conversion to p-nitrophenolate at pH 10.4 incubated for 10 mins prior to substrate addition measured after 5 seconds by spectrophotometric analysis; procedure, shortened: as §1
[8] = system: SAOS-2; test: Reduction in beta-glycerophosphate-induced mineralization in human Saos2 cells at 10 uM after 7 days by Alizarin Red S staining-based assay relative to control; type: functional; set-up: scale not given: the % may be the effect or the level left
Procedure, shortened: (§2)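 Confluent cells were cultured 7 days in growth medium with ascorbic acid and 7.5 mM β-glycerophosphate, with or without inhibitor (DMSO ≤0.1% v/v). Saos-2 were grown in McCoy's 5A with 15% FBS. Mineral was stained with Alizarin Red S, destained with 3.6% w/v cetylpyridinium chloride in PBS pH 7.0 for 60 min at room temperature, and read at 562 nm. Results are % of control, mean ± SD; MG63 n = 3, Saos-2 n = 9–12.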

[9] = target: T2, Intestinal-type alkaline phosphatase; test: Inhibition of intestinal alkaline phosphatase (unknown origin) assessed as para nitrophenylphosphate conversion to p-nitrophenolate at pH 7.8 incubated for 10 mins prior to substrate addition measured after 5 seconds by spectrophotometric analysis; procedure, shortened: as §1
[10] = Cytotoxicity against human Saos2 cells assessed as cell viability up to 10 uM by MTT assay; type: cell-based; details: saos-2
Procedure, shortened: (§3)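 MTT viability: cells seeded at 3 × 10^4 cells/cm2 and treated with ascorbic acid plus 7.5 mM β-glycerophosphate, with or without inhibitor (DMSO ≤0.1% v/v final). MTT at 0.5 mg/ml final for 4 h, then solubilization solution overnight at 37 °C. Absorbance at 550 and 690 nm as % of untreated control, mean ± SD. MG63: one pool in triplicate (n = 3). Saos-2: 3–4 pools in triplicate (n = 9–12).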

[11] = system: SAOS-2; test: Reduction in ascorbic acid-induced mineralization in human Saos2 cells at 10 uM after 7 days by Alizarin Red S staining-based assay relative to control; type: functional; set-up: scale not given: the % may be the effect or the level left; procedure, shortened: as §2
[12] = system: MG-63; test: Reduction in ascorbic acid-induced mineralization in human MG63 cells at 10 uM after 7 days by Alizarin Red S staining-based assay; type: functional, cell-based; procedure, shortened: as §2
[13] = Cytotoxicity against human MG63 cells assessed as cell viability up to 10 uM by MTT assay; type: cell-based; details: mg-63; procedure, shortened: as §3
[14] = system: MG-63; test: Reduction in beta-glycerophosphate-induced mineralization in human MG63 cells at 10 uM after 7 days by Alizarin Red S staining-based assay; type: functional, cell-based; procedure, shortened: as §2
[15] = Solubility of the compound

solubility [1] [µM]	IC50 [2] [µM]	IC50 [3] [µM]	IC50 [4] [µM]	Ki [5] [µM]	IC50 [6] [µM]	IC50 [7] [µM]	IC50 [9] [µM]	solubility [15] [µM]	SMILES	Activity [8]	Activity [10]	Activity [11]	Activity [12]	Activity [13]	Activity [14]
6900	2.11	> 400	> 400	1.3	3.31	> 400	> 400	–	Cl.O=[N+]([O-])c1ccc2sc(C3CN4C=CSC4=N3)cc2c1 (racemic)	25%	Non-toxic	25%	–	–	–
1770	18.3	> 400	> 400	10.3	23.2	> 400	> 400	–	Cl.Nc1ccc2sc(C3CN4C=CSC4=N3)cc2c1 (racemic)	Active	Non-toxic	Active	–	–	–
1300	4.4	> 400	> 400	3.9	13.1	> 400	> 400	–	C1=CN2CC(c3cc4ccccc4s3)N=C2S1.Cl (racemic)	Active	Non-toxic	Active	Active	Non-toxic	Active
450	5.5	> 400	> 400	5	16.4	> 400	> 400	–	Cl.c1ccc2sc(C3CN4CCSC4=N3)cc2c1 (racemic)	Active	Non-toxic	Active	Active	Non-toxic	Active
–	23.2	> 400	> 400	30.5	62.9	> 400	> 400	200000 (≈ 40.9 mg/mL)	c1ccc([C@H]2CN3CCSC3=N2)cc1 [LEVAMISOLE]	33%	Non-toxic	33%	Active	Non-toxic	Active
